According to ChEMBL document CHEMBL5033990, “Novel Aryl-Substituted Pyrimidones as Inhibitors of 3-Mercaptopyruvate Sulfurtransferase with Antiproliferative Efficacy in Colon Cancer” (J Med Chem, 2021):
Each block holds one compound with its values, some of them ahead of it. Activity calls are given as the source filed them. No cut-off for these calls is given here.

Columns and labels:
[1] = biological target: Cystathionine gamma-lyase (Homo sapiens) (UniProt P32929); experiment: Inhibition of human full length CSE using L-cysteine as substrate at 30 to 300 uM preincubated with enzyme for 1 hr followed by substrate and PLP addition for 2 hrs by AzMC probe based fluorescence analysis; settings: dose 30-300 µM, time 3.0 hrs
Summary of the method: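 Human full-length CSE, 2 μg/well, preincubated 1 h with compound at 30 or 300 μM. Then added 5 μM PLP and 2 mM L-cysteine. AzMC fluorescence read kinetically for 2 h at 37 °C. Substrate background subtracted; percent of control, at least three replicates.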

[2] = Inhibition of recombinant human 3-MST expressed in Escherichia coli assessed as inhibition of H2S generation using 3-MP as substrate preincubated with enzyme for 1 hr followed by incubation with substrate for 1 hr by AzMC probe based fluorescence analysis
Summary of the method: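 Same 3-MST/3-MP/AzMC assay, 1 h preincubation then 1 h kinetic read, at 3, 10, 30, 100 and 300 μM (final DMSO 0.3%). Run for compounds inhibiting at least 60% at 100 μM. Three experiments in triplicate. IC50 from nonlinear fit of data taken between min 20 and 40 of the 60 min read.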

[3] = Inhibition of GYY4137-induced H2S release assessed as H2S-induced fluorescence signal at 300 uM measured after 2 hrs by AzMC probe based fluorescence analysis; format: functional; parameters: scale not given: the % may be the effect or the level left
Summary of the method: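 H2S scavenging/interference check in 50 mM Tris-HCl pH 8: compound at 300 μM with 100 μM AzMC and 5 mM GYY4137 as nonenzymatic H2S donor. Fluorescence read kinetically for 2 h at 37 °C (ex 365/em 450 nm). Signal loss above 20% flagged as potential scavenger/interferer.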

MC-38 [4] = experiment: Antiproliferative activity against mouse MC38 cells assessed as inhibition of cell proliferation measured after 24 hrs by MTT assay; format: functional, cell-based; settings: MC-38, 24 h
MC38 = experiment: Inhibition of 3-MST in mouse MC38 cells assessed as inhibition of H2S generation at 300 uM incubated for 4 hrs by AzMC probe based fluorescence analysis; format: cell-based
Summary of the method: (§1)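 Cells seeded at 60,000/well in 8-well chambers and allowed to adhere overnight. Exposed to 300 μM compound for 4 h, then supernatant replaced with 1 mM AzMC in HBSS plus glucose for 1 h. Fluorescence imaged by microscopy; mean pixel intensity expressed as percent of control.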

MC-38 [5] = experiment: Antiproliferative activity against mouse MC38 cells assessed as inhibition of cell proliferation upto 300 uM measured after 24 hrs by MTT assay; format: functional, cell-based; settings: dose microM <=300, time 24.0 hrs
Summary of the method: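 CT26 or MC38 cells in high-glucose DMEM with 10% FBS and penicillin/streptomycin, 37 °C, 5% CO2. Seeded at 10,000 cells/well and treated after 1 h adherence at 3, 10, 30, 100 and 300 μM (final DMSO 0.5%). After 24 h, medium replaced by 2 mg/mL MTT in PBS for 3 h. Formazan dissolved in DMSO, absorbance read at 590 nm minus 690 nm. Expressed as percent of control; three experiments in triplicate.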

CT26 [6] = experiment: Antiproliferative activity against mouse CT26 cells assessed as inhibition of cell proliferation measured after 24 hrs by MTT assay; format: functional, cell-based; settings: CT26, 24 h
CT26 [7] = experiment: Inhibition of 3-MST in mouse CT26 cells assessed as inhibition of H2S generation at 300 uM incubated for 4 hrs by AzMC probe based fluorescence analysis; format: cell-based; summary of the method: as §1
[8] = biological target: T1, Cystathionine beta-synthase (Homo sapiens) (UniProt P35520); experiment: Inhibition of human full length CBS using L-cysteine and L-homocysteine as substrate at 30 to 300 uM preincubated with enzyme for 1 hr followed by substrate, PLP and SAM addition for 2 hrs by AzMC probe based fluorescence analysis; settings: dose 30-300 µM, time 3.0 hrs
T1 sequence (whole entry): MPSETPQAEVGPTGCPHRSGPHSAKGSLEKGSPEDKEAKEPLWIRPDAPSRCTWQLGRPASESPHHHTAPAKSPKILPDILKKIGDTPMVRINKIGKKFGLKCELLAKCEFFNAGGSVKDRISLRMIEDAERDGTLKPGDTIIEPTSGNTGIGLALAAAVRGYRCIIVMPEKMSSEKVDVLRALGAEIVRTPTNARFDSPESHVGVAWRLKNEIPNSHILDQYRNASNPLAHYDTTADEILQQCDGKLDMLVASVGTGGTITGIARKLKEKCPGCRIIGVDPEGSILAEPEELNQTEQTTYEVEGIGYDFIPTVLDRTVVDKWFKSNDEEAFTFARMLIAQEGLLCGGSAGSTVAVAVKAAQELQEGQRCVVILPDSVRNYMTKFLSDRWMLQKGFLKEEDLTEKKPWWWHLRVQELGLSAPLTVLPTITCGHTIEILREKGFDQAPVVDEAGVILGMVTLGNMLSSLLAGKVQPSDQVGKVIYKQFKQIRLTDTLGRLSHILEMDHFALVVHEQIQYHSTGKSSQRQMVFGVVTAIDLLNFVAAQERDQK
Summary of the method: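 Human full-length CBS, 0.5 μg/well, preincubated 1 h with compound at 30 or 300 μM. Then added 5 μM PLP, 2 mM L-cysteine, 2 mM L-homocysteine and 500 μM SAM. AzMC fluorescence read kinetically for 2 h at 37 °C. Substrate background subtracted; percent of control, at least three replicates.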

CT26 [9] = experiment: Antiproliferative activity against mouse CT26 cells assessed as inhibition of cell proliferation measured after 48 hrs by IncuCyte live-cell imaging assay; format: functional, cell-based; settings: CT26, 48 h
MC-38 [10] = experiment: Antiproliferative activity against mouse MC38 cells assessed as inhibition of cell proliferation measured after 48 hrs by IncuCyte live-cell imaging assay; format: functional, cell-based; settings: MC-38, 48 h
Mus musculus = experiment: Antitumor activity against mouse MC38 cells xenografed in C57BL/6 mouse assessed as euthanasia rate at 20 mg/kg, ip administered daily for 2 weeks and measured on day 32 (reference value: 75%); format: functional, MC-38; settings: time 32 day
Homo sapiens = species: Homo sapiens; experiment: Inhibition of recombinant human 3-MST expressed in Escherichia coli assessed as inhibition of H2S generation using 3-MP as substrate at 100 uM preincubated with enzyme for 1 hr followed by incubation with substrate for 1 hr by AzMC probe based fluorescence analysis; settings: time 2.0 hrs
Summary of the method: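 Human recombinant 3-MST, 3 μg/well, in 50 mM Tris-HCl pH 8 preincubated 1 h at 37 °C with compound at 100 μM (from 100 mM DMSO stock). Then 2 mM 3-MP (no extra sulfur acceptor) and 10 μM AzMC added. Fluorescence read kinetically 1 h at 37 °C, ex 365/em 450 nm. Percent inhibition, mean of three replicates.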

MC-38 [11] = experiment: Antitumor activity against mouse MC38 cells xenografed in C57BL/6 mouse assessed as reduction in tumor growth at 20 mg/kg, ip administered daily for 2 weeks by caliper analysis; format: functional, organism-based

Cystathionine gamma-lyase (Homo sapiens), sequence (P32929 whole entry): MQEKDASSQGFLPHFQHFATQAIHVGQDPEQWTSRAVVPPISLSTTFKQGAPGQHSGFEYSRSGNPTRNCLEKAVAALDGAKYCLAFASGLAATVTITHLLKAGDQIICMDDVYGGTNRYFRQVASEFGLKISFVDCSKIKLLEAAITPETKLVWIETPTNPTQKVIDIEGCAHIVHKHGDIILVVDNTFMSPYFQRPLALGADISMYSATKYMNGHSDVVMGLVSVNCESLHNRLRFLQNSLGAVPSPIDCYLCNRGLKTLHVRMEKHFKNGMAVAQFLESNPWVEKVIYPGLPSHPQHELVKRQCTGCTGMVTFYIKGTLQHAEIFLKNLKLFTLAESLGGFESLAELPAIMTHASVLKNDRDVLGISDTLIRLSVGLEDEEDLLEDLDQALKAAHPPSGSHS

inhibition [1]: Active
IC50 [2]: 16.1 µM
Structure (SMILES): Cc1cc(=O)[nH]c(SCC(=O)c2ccc3ncccc3c2)n1

IC50 [2]: 21.6 µM
Structure (SMILES): O=C(CSc1nccc(=O)[nH]1)c1ccc(O)c(F)c1
Activity [3]: < 80%

IC50 (CT26 [6]): > 1000 µM
inhibition [1]: inactive
inhibition [8]: inactive
IC50 (CT26 [9]): > 1000 µM
IC50 [2]: 9.9 µM
Structure (SMILES): CC(=O)Nc1ccc(C(=O)CSc2nc(C)cc(O)n2)cc1
IC50 (MC-38 [4]): > 1000 µM
inhibition (MC38): Active
Activity (MC-38 [5]): inactive
inhibition (CT26 [7]): Active
IC50 (MC-38 [10]): > 1000 µM

IC50 [2]: 16.9 µM
Structure (SMILES): Cc1cc(=O)[nH]c(SCC(=O)c2ccc(O)c(I)c2)n1
Activity [3]: < 80%

IC50 [2]: 13.4 µM
Structure (SMILES): Cc1cc(=O)[nH]c(SCC(=O)c2cc(Cl)c(O)c(Cl)c2)n1
Activity [3]: < 80%

inhibition (Homo sapiens): 68%
IC50 (CT26 [6]): 243 µM
IC50 (CT26 [9]): 207 µM
IC50 [2]: 15.6 µM
Structure (SMILES): Cc1cc(=O)[nH]c(SCC(=O)c2cccc3ccccc23)n1
Activity (Mus musculus): 67%
IC50 (MC-38 [4]): 221 µM
inhibition (MC38): Active
inhibition (CT26 [7]): Active
Activity (MC-38 [11]): inactive
IC50 (MC-38 [10]): 101 µM

IC50 [2]: 14.2 µM
Structure (SMILES): O=C(CSc1nccc(=O)[nH]1)c1ccc(O)c(I)c1
Activity [3]: < 80%

IC50 (CT26 [6]): 200 µM
inhibition [1]: inactive
inhibition [8]: inactive
IC50 (CT26 [9]): 150 µM
IC50 [2]: 28.2 µM
Structure (SMILES): O=C(CSc1nccc(=O)[nH]1)c1ccc2ccccc2c1
IC50 (MC-38 [4]): 340 µM
inhibition (MC38): Active
inhibition (CT26 [7]): Active
IC50 (MC-38 [10]): 152 µM

IC50 [2]: 34.1 µM
Structure (SMILES): O=C(CSc1nccc(=O)[nH]1)c1cc(O)cc(O)c1
Activity [3]: < 80%

IC50 [2]: 31.8 µM
Structure (SMILES): O=C(CSc1nccc(=O)[nH]1)c1ccc(F)c2ccccc12

IC50 (CT26 [6]): 502 µM
inhibition [1]: inactive
inhibition [8]: inactive
IC50 (CT26 [9]): 520 µM
IC50 [2]: 19.5 µM
Structure (SMILES): Cc1cc(=O)[nH]c(SCC(=O)c2ccc3c(c2)OCO3)n1
IC50 (MC-38 [4]): 367 µM
inhibition (MC38): Active
Activity (MC-38 [5]): inactive
inhibition (CT26 [7]): Active
IC50 (MC-38 [10]): 777 µM

IC50 [2]: 20.2 µM
Structure (SMILES): NC(=O)c1cc(C(=O)CSc2nccc(=O)[nH]2)ccc1O
Activity [3]: < 80%

IC50 [2]: 22.6 µM
Structure (SMILES): Cc1cc(=O)[nH]c(SCC(=O)c2ccc3ccccc3c2)n1

IC50 (CT26 [6]): 475 µM
inhibition [1]: inactive
inhibition [8]: inactive
IC50 (CT26 [9]): > 1000 µM
IC50 [2]: 14.4 µM
Structure (SMILES): CC(=O)Nc1ccc(C(=O)CSc2nccc(O)n2)cc1
IC50 (MC-38 [4]): > 1000 µM
inhibition (MC38): Active
Activity (MC-38 [5]): inactive
inhibition (CT26 [7]): Active
IC50 (MC-38 [10]): > 1000 µM

inhibition [1]: Active
IC50 [2]: 12.9 µM
Structure (SMILES): O=C(CSc1nccc(=O)[nH]1)c1ccc(O)cc1

IC50 (CT26 [6]): > 1000 µM
inhibition [1]: inactive
inhibition [8]: inactive
IC50 (CT26 [9]): > 1000 µM
IC50 [2]: 23.6 µM
Structure (SMILES): Cc1cc(=O)[nH]c(SCC(=O)c2cc(O)cc(O)c2)n1
IC50 (MC-38 [4]): > 1000 µM
inhibition (MC38): Active
Activity (MC-38 [5]): inactive
inhibition (CT26 [7]): Active
IC50 (MC-38 [10]): > 1000 µM

IC50 [2]: 18.8 µM
Structure (SMILES): O=C(CSc1nccc(=O)[nH]1)c1ccc(O)c(Cl)c1
Activity [3]: < 80%

IC50 [2]: 18.9 µM
Structure (SMILES): O=C(CSc1nccc(=O)[nH]1)c1ccc(O)c(O)c1
Activity [3]: < 80%

IC50 [2]: 21.3 µM
Structure (SMILES): Cc1cc(=O)[nH]c(SCC(=O)c2ccc(O)c(C(N)=O)c2)n1
Activity [3]: < 80%

IC50 [2]: 10.8 µM
Structure (SMILES): Cc1cc(O)nc(SCC(=O)c2ccc(O)cc2)n1
Activity [3]: < 80%

IC50 [2]: 15.6 µM
Structure (SMILES): Cc1cc(O)nc(SCC(=O)c2ccc(O)c(O)c2)n1
Activity [3]: < 80%

IC50 [2]: 12.1 µM
Structure (SMILES): O=C(CSc1nccc(=O)[nH]1)c1cc(Cl)c(O)c(Cl)c1
Activity [3]: < 80%

IC50 [2]: 28 µM
Structure (SMILES): Cc1cc(=O)[nH]c(SCC(=O)c2ccc(O)c(F)c2)n1
Activity [3]: < 80%

IC50 [2]: 25.3 µM
Structure (SMILES): Cc1cc(=O)[nH]c(SCC(=O)c2ccc(O)c(Cl)c2)n1
Activity [3]: < 80%

IC50 (CT26 [6]): 356 µM
inhibition [1]: inactive
inhibition [8]: inactive
IC50 (CT26 [9]): 352 µM
IC50 [2]: 7.3 µM
Structure (SMILES): O=C(CSc1nccc(=O)[nH]1)c1cccc2ccccc12
Activity (Mus musculus): 33%
IC50 (MC-38 [4]): 366 µM
inhibition (MC38): Active
inhibition (CT26 [7]): Active
Activity (MC-38 [11]): Active
IC50 (MC-38 [10]): 191 µM

IC50 [2]: 6.6 µM
Structure (SMILES): Nc1c(Cl)cc(C(=O)CSc2nccc(=O)[nH]2)cc1Cl
Activity [3]: < 80%

IC50 [2]: 3.3 µM
Structure (SMILES): Cc1cc(=O)[nH]c(SCC(=O)c2ccc(O)c3ccccc23)n1
Activity [3]: < 80%

IC50 [2]: 35.9 µM
Structure (SMILES): Cc1cc(=O)[nH]c(SCC(=O)c2ccc(F)c3ccccc23)n1

IC50 [2]: 15.5 µM
Structure (SMILES): O=C(CSc1nccc(=O)[nH]1)c1ccc2ncccc2c1
Activity [3]: < 80%
